Screening results (PubChem)
Only some compounds are listed: those with a hit (about 4.6% of all), similar ones and a draw of the others.
TAAR1 antag: human TAAR1 antagonists, primary screen, Fluo-8 calcium fluorescence, CHO RD-HGA16 cells | Trace amine-associated receptor 1 (Homo sapiens), Q96RJ0 | antagonist | inhibition, % at 3 µM | 360,000 compounds, 1.5% hits;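 active = inhibition above a per-plate cutoff, the mean inhibition of test compounds on that plate plus 3 SD, cut at about 49% in these data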;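 note: 0% = DMSO plus EC80 beta-PEA response and 100% = DMSO alone without agonist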
Target sequence (Q96RJ0 whole entry, looked up): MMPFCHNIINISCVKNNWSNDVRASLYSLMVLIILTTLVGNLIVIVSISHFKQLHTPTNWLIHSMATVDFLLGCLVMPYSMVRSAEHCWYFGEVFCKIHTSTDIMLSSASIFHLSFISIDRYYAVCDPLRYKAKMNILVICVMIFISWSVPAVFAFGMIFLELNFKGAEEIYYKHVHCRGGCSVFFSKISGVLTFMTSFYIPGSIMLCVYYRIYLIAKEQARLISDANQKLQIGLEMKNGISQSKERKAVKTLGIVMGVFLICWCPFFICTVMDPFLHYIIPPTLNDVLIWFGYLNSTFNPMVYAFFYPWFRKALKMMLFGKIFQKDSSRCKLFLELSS
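Material: CHO RD-HGA16 cells bearing hTAAR1; compound dosing: one-point dosing, 3 µM nominal final; schedule: dye loading 75 min at 37 °C, then 30 min room temperature; measured by: calcium fluorescence with Fluo-8; control set: vehicle and agonist controls; replication: n of 1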
CHO parental Ca: ATP-evoked calcium signal inhibitors, parental CHO, primary screen, counter-screen for OX1R antagonist project, cell-based, fluorescence, Fluo-8 calcium dye | parental CHO-K1, ATP-induced calcium, Fluo-8 fluorescence | inhibition, % at 5.6 µM | 330,000 compounds, 0.63% hits;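 active = inhibition above that plate's mean sample inhibition plus 3 SD, cut at about 26% in these data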;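 note: 0% = ATP-challenged DMSO wells and 100% = DMSO wells without ATP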
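Test system: parental CHO cells; detection: calcium-sensitive Fluo-8 fluorescence; evaluation: percent inhibition of calcium signal; also added: ATP as calcium-mobilizing challenge; repeats: one well per compound; control set: ATP-challenged DMSO wells low, unchallenged DMSO wells high; compound: single nominal dose of 5.6 µM per compound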
OX1R antag-1: OX1R (HCRTR1) antagonists, primary screen, fluorescence, CHO/OX1R cells, Fluo-8 calcium, orexin A. Orexin/Hypocretin receptor type 1 (Homo sapiens), O43613. Fluo-8 calcium fluorescence. inhibition, % at 5 µM. 330,000 compounds, 0.43% hits. AID 434989, 2010;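 active = inhibition above its plate's threshold, mean inhibition of all tested compounds on the plate plus 3 SD, cut at about 37% in these data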;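 note: 0% = orexin A challenge wells and 100% = SB-334867-A antagonist wells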
TAAR1 ag: human TAAR1 agonists, primary screen, Fluo-8 calcium fluorescence, CHO RD-HGA16 cells; Trace amine-associated receptor 1 (Homo sapiens), Q96RJ0; vehicle wells 0%, saturating PEA agonist 100%; activation, % at 3 µM; 360,000 compounds, 0.99% hits;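 active = activation above the mean activation of all test compounds in the run plus 3 SD, cut at about 38% in these data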
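test system = CHO RD-HGA16 cells carrying human TAAR1 plus Gα16 | schedule = 17-24 h seeding, 75 min 37 °C dye, 30 min RT | compound dosing = 3 µM single concentration | control set = DMSO and PEA EC100 | replicates = n 1 | signal = Fluo-8 fluorescence, 5 s baseline then 140 s kinetic read | measure = percent activation vs PEA EC100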
OX1R antag-2: antagonists of human orexin 1 receptor (OX1R) | 330,000 compounds, 1.8% hits | OX1R-expressing cells, FRET antagonist read-out | AID 485270, 2010 | inhibition, % at 6.6 µM; in the data active = inhibition mostly above about 38%, no sharp cut-off; inactive = mostly below about 40%;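 note: 0% = agonist challenge alone and 100% = reference antagonist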
GPR7 antag: GPR7 receptor antagonists, primary screen, cell-based, fluorescence, single concentration | inhibition, % at 4.4 µM | GPR7-expressing cells, fluorescence antagonist assay | 290,000 compounds, 1.1% hits | Neuropeptides B/W receptor type 1 (Homo sapiens), P48145; in the data active = inhibition above about 16%, passing the limit was not always enough;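 note: cells stimulated with the agonist NPW; 0% = agonist with vehicle and 100% = vehicle without agonist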
Target sequence (P48145 whole entry, looked up): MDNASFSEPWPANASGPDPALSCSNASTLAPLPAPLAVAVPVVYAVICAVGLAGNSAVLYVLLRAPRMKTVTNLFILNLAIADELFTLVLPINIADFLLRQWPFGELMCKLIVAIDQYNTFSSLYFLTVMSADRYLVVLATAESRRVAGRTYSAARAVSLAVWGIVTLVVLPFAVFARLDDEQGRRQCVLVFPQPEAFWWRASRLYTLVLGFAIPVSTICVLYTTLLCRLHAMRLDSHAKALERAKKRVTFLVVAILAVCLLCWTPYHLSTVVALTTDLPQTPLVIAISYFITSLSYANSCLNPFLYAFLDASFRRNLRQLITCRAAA
GPR7 antag cf: GPR7 receptor antagonists, confirmation, cell-based, fluorescence, single concentration; 2,400 compounds, 52% hits; AID 1952, 2009; GPR7-expressing cells, calcium fluorescence antagonist mode; inhibition, % at 4.4 µM; shares compounds with GPR7 antag; in the data active = inhibition above about 24%;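 note: stimulated with the GPR7 agonist NPW; 0% = agonist plus vehicle and 100% = vehicle alone without agonist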
MCHR1 antag: MCHR1 antagonists in cells, counter-screen for GPR7 antagonist project, cell-based, fluorescence, human | inhibition, % at 4.4 µM | MCHR1-expressing cells, fluorescence antagonist assay | AID 2148, 2009 | 2,400 compounds, 62% hits | shares compounds with GPR7 antag; in the data active = inhibition above about 22%;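 note: 0% = vehicle with agonist and 100% = vehicle without agonist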
* hit, by the source's call; . = not tested or not shown.

SMILES	TAAR1 antag	CHO parental Ca	OX1R antag-1	TAAR1 ag	OX1R antag-2	GPR7 antag	GPR7 antag cf	MCHR1 antag
O=C(NCCc1ccc(Cl)cc1)c1ccc(CS(=O)Cc2ccc(Cl)cc2)o1 (configuration not stated)	25.5	-13.2	-27.4	3.4	5.1	25.8	.	.
O=C(Nc1ccc(S(=O)(=O)N2CCCCC2)cc1)c1ccc(CN2CCc3ccccc3C2)cc1	3.5	46.9*	-9.9	4.8	16.2	25.2*	48.8*	56.9*
CCOC(=O)CCS(=O)(=O)c1ccc(-c2ccc(S(=O)(=O)CCC(=O)OCC)cc2)cc1	4.7	-11.3	5.1	12.6	9.1	31.1*	44.5*	48.9*
CC1Cc2cc(S(=O)(=O)N3CCCC(C(=O)N4CCCCC4)C3)ccc2N1C(=O)C1CC1 (configuration not stated)	-0.2	-28.4	-14.7	-0.7	5.6	27.9*	19.9	24.0*
CCOC(=O)C(C)On1c(-c2ccc(Cl)cc2)nc2ccc([N+](=O)[O-])cc21 (configuration not stated)	40.6	-6.4	9.1	16.0	37.2	26.4*	34.5*	51.5*
COc1ccc(CCC(=O)NCCOc2ccc(Cl)cc2)cc1	-7.2	-20.5	-14.1	-2.1	16.8	-0.6	.	.
Cc1ccc(OCC(O)Cn2c(=N)n(CCN3CCCCC3)c3ccccc32)cc1 (configuration not stated)	3.4	-21.1	-21.2	8.2	7.8	27.5*	40.9*	38.6*
C/C=C(/C)C(=O)O[C@@H]1[C@H](OC(=O)C=C(C)C)c2c(ccc3ccc(=O)oc23)OC1(C)C	-3.7	-6.2	-24.3	8.7	17.6	-9.3	.	.
COc1ccc(C(CCNCc2ccc(OC(C)C)cc2)C(C)C)cc1 (configuration not stated)	11.0	27.0*	-13.6	23.2	9.4	26.6*	50.8*	70.3*
Cc1ccccc1OCCNc1cc(N2CCNCC2)ccc1[N+](=O)[O-]	.	19.4	-2.7	.	19.7	30.3*	47.5*	66.1*
CCOC(=O)c1c(NC(=O)c2ccco2)sc2c1CCCC2	-1.3	-5.1	-8.8	7.2	7.7	-14.1	.	.
O=C(O)CC(NC(=O)c1ccncc1)c1ccccc1 (configuration not stated)	23.9	-4.6	-6.8	4.4	4.8	-5.1	.	.
COCCn1c(=O)sc2ccccc2c1=O	7.7	0.3	-10.1	1.6	28.9	3.5	.	.
O=C(Nc1cccc(CNCCc2c[nH]c3ccccc23)c1)c1ccccc1Cl	25.0	3.7	-11.9	49.4*	13.5	46.5*	54.4*	51.2*
COc1ccc(-c2onc(C)c2-c2cnn(-c3ccccc3)c2)c(O)c1C	-4.2	-12.7	-29.8	-0.8	19.6	31.6*	24.8*	34.4*
C/C(CC(=O)Nc1cccc2c1CCCC2)=N\NC(=O)c1ccccc1N	20.8	-23.7	-10.4	23.6	5.1	24.5*	14.8	6.5
CCN(c1cccc(C)c1)S(=O)(=O)c1ccc(OC)c([N+](=O)[O-])c1	-6.2	-10.2	-9.7	6.9	31.7	-6.5	.	.
CCc1cc(=O)oc2c(C)c(OCC(=O)NCc3ccccn3)ccc12	-2.5	-4.1	-9.8	0.1	1.7	-12.0	.	.
COc1ccc(NC(=O)c2cc(-c3ccc(F)cc3OC(C)C)n[nH]2)c(OC)c1	44.8	.	.	-1.9	.	.	.	.
O=C(NCCSc1c[nH]c2ccccc12)c1c(F)cccc1F	29.3	-5.3	-10.2	2.7	1.1	22.7*	33.1*	32.7*
O=C(NNC(=O)c1cc(Br)ccc1O)c1csc(N2CCOCC2)n1	.	-21.6	-6.1	.	4.0	.	.	.
CCCN(C(=O)COC(=O)CCOc1ccc(C)cc1)c1c(N)n(Cc2ccccc2)c(=O)[nH]c1=O	-11.7	-0.7	-6.4	0.1	9.4	.	.	.
O=S(=O)(NCCCSc1ccccc1)c1ccccc1F	-12.0	-12.1	-22.9	4.3	30.2	25.4*	-3.9	5.6
Cc1ccc(-c2ccc(C3C(C#N)=C(N)Oc4n[nH]c(C)c43)o2)cc1 (configuration not stated)	16.2	-5.5	8.2	17.9	18.2	26.5*	49.2*	71.8*
CCOC(=O)C1CCCN(S(=O)(=O)c2cc(OCC(N)=O)c(C)cc2Cl)C1 (configuration not stated)	-0.1	-0.7	-2.3	2.0	4.1	-9.1	.	.
SMILES	TAAR1 antag	CHO parental Ca	OX1R antag-1	TAAR1 ag	OX1R antag-2	GPR7 antag	GPR7 antag cf	MCHR1 antag
Cc1nc(N)sc1C(=O)N/N=C/c1ccccc1[N+](=O)[O-]	3.2	-10.0	-14.9	8.7	31.0	8.2	.	.
Cc1ccc(S(=O)(=O)Cc2ccc(C(=O)N3CCN(c4cccc(C)c4C)CC3)o2)cc1	-6.0	-1.3	-32.5	-1.6	8.3	6.3	.	.
CC(C)(C)OC(=O)N1CCC(c2c(C(=O)NCC3CCN(C4CCCC4)C3)cnn2-c2ccccc2Cl)CC1 (configuration not stated)	6.6	-12.8	-33.9	16.0	-4.5	44.4*	49.1*	22.6*
COc1cccc(N2CCN(c3ccc([N+](=O)[O-])cn3)CC2)c1	-1.7	-3.2	-0.9	8.7	11.1	41.3*	40.2*	72.0*
O=C(NCc1ccncc1)Nc1ccc(F)cc1	-7.3	1.9	-5.2	11.2	11.9	31.2*	-7.3	-9.6
CCOCCCn1c(=N)c(C(=O)NCc2ccc3c(c2)OCO3)cc2c(=O)n3ccccc3nc21	22.9	.	.	-0.4	.	22.1*	29.3*	19.3
O=C(CN1C(=O)C2C3C=CC(C3)C2C1=O)NC1CCCc2ccccc21 (configuration not stated)	2.9	-14.9	-12.7	4.4	7.0	30.2*	-1.3	6.4
CC1CCCC(NC(=O)C2c3ccccc3C(=O)N2Cc2cccs2)C1C (configuration not stated)	1.1	-22.0	-26.8	-1.8	15.6	39.7*	27.8*	24.1*
